Screening data deposited in PubChem by several laboratories.
This is a sample that favours compounds with a hit; in the whole collection about 1.3% have one here.
cardiac RTF act = increases calcium sensitivity of human cardiac regulated thin filaments | P19429+P45379 | IANBD-labeled TnC RTF fluorescence at EC20 calcium; 0% EC20 calcium, 100% full calcium | activation, % at 7.2 µM | 0.24% of 340,000 active | AID 493008;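 active means activation above the mean over all tested compounds plus 3 SD, cut at about 30% in these data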;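 further: rise in fluorescence read as greater calcium sensitivity of cardiac thin filaments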
Cardiac RTF inh = cardiac RTF calcium desensitization. P19429+P45379. IANBD-labeled cardiac RTF, Ca2+ fluorescence. inhibition, % at 7.15 µM. 0.12% of 340,000 active. AID 493244;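 active means inhibition above the mean inhibition of all tested compounds plus 3 SD, cut at about 17% in these data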;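 further: assay run at fixed EC70 calcium of 1.6 mM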
CAL PDZ FP-1 = inhibitors of human CAL PDZ peptide binding; 0.02% of 330,000 active; purified CAL PDZ, TMR-peptide fluorescence polarization, 1 h; Q9HD26; AID 504414; inhibition, % at 20 µM;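 active means highest replicate inhibition of at least 40%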;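 further: plate controls were DMSO neutral control wells for no effect and unlabeled competitor peptide control wells for full effect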
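Material: tagged CAL PDZ protein CerCALP, purified; buffer or medium: sodium phosphate/NaCl buffer pH 7.4 with TCEP, IgG, Thesit; also added: fluorescent TMR peptide probe; schedule: 1 h incubation at room temperature before polarization reading; technique: fluorescence polarization from S- and P-plane intensities, G-factor corrected; control set: unlabelled peptide and DMSO controls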
LANA DNA inh = KSHV C-LANA DNA binding inhibition; MBP-C-LANA/FAM-LBS DNA binding, fluorescence polarization; inhibition, % at 9 µM; 0.078% of 340,000 active;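 active means highest replicate inhibition at or above 60% at 9 µM, even if other replicates fall short; inactive means all replicates below 60% inhibition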;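 further: 0% = neutral control wells and 100% = 4 µM acridine orange control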
Keap1 Nrf2 FP = Keap1-Nrf2 (human) interaction inhibition. Q14145. inhibition, % at 9.4 µM. Keap1 Kelch-Nrf2 peptide fluorescence polarization, 1536-well. 0.15% of 340,000 active; in the data active means inhibition above about 12%;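 further: human Keap1 Kelch domain with fluorescein labeled Nrf2 9mer peptide probe; 0% = neutral control wells and 100% = peptide positive control; higher means more block of Keap1 binding to Nrf2 peptide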
Target sequence (Q14145 whole entry, looked up, the tested form may be a part): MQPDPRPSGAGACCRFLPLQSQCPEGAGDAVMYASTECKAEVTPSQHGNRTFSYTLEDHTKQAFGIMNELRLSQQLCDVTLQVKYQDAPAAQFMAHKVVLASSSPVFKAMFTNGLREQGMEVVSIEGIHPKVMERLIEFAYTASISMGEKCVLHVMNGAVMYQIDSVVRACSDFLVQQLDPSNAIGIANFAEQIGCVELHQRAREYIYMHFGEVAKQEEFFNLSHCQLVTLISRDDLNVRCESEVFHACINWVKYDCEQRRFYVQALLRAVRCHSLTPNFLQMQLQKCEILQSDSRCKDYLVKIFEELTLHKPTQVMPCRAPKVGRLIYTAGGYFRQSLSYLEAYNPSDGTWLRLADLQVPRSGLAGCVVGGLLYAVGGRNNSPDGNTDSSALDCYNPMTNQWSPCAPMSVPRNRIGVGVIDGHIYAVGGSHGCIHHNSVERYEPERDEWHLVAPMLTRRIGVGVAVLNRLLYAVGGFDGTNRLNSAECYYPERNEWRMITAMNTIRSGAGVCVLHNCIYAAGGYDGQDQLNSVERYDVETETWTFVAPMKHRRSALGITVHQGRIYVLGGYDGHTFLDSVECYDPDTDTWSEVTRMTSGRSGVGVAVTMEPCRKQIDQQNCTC
CAL PDZ FP-2 = blocks peptide binding to the human CAL PDZ domain; purified CAL PDZ, TMR-peptide fluorescence polarization, 1 h; 0.92% of 300,000 active; AID 602252; Q9HD26; inhibition, % at 24.9 µM;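 active means mean inhibition of at least 30% with at least half of replicates also reaching 30%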;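 further: 0% = DMSO neutral control and 100% = excess unlabeled competitor peptide PRC23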
* hit, by the source's call; · = no result given.

SMILES	cardiac RTF act	Cardiac RTF inh	CAL PDZ FP-1	LANA DNA inh	Keap1 Nrf2 FP	CAL PDZ FP-2
COc1ccccc1C(=O)NNC(=O)c1ccc(NC(=O)C(C)C)cc1	-2.4	-3.6	-1.8	0.4	-2.2	65.5*
O=C(c1cc(Cl)ccc1F)N1CCCC(Nc2ccc3c(c2)OCCO3)C1 (centres undefined)	1.4	-2.2	0.5	-0.4	-0.1	36.8*
O=C(N/N=C/c1cccnc1)c1cccc(F)c1	-5.0	-6.7	·	0.8	0.4	51.6*
Cc1ccc(N2C(=O)[C@@H]3[C@H](C2=O)C2CCCN2[C@@H]3C(=O)c2ccccc2)cc1 (some centres undefined)	31.3*	-22.8	-1.3	10.2	-1.9	0.7
Nc1ccc(N)c(C(=O)O)c1	-19.3	7.9	1.4	110.2*	7.1	0.0
COc1ccc(CCNC(=O)CCn2c(=O)c3cccn3c3ccc(F)cc32)c(OC)c1OC	1.7	2.4	-1.1	-1.1	-1.2	117.8*
O=C(CSc1ccccc1F)Nc1ccc(N2CCOCC2)cc1	-9.4	5.3	0.0	-0.8	-0.9	·
O=C(NCC(c1ccc(F)cc1)N1CCOCC1)c1ccccc1F (centres undefined)	2.8	5.8	-0.3	-8.1	0.6	-0.5
Cc1ccc(C(=O)NNC(=O)c2csc(N3CCOCC3)n2)s1	-2.0	3.9	-4.3	0.9	-6.3	-2.7
COc1ccccc1C(=O)NNC(=O)c1ccc(F)cc1	-1.6	-6.5	-2.0	-0.5	-3.0	4.8
CN(C)c1cccc(C(=O)OCC(=O)Nc2ccccc2-c2ccccc2)c1	-3.7	-18.0	0.2	0.4	-4.9	-4.0
O=C(CC(c1ccccc1)c1ccccc1)Nc1ccncc1	-0.2	-12.2	-2.8	-0.7	0.2	81.2*
CS(=O)(=O)Oc1ccc(Br)c2cccnc12	0.5	-14.2	-1.0	1.3	-0.1	74.3*
CCc1ccc(N(CC(=O)NC2CC2)S(=O)(=O)c2ccc(C)cc2)cc1	-1.9	-1.2	-2.3	-1.5	-7.1	-2.9
CC(C)(C(=O)Nc1nccs1)c1ccccc1	-3.3	0.5	16.4	-2.4	-4.3	66.1*
Cc1sc(NC(=O)c2ccco2)c(C(c2cccnc2)N2CCC(C)CC2)c1C (centres undefined)	-1.6	-18.7	-0.3	-0.3	2.6	42.8*
Cc1ccsc1CN(C)C(=O)C1CCC(=O)N(CCc2cccc(F)c2)C1 (centres undefined)	-3.9	4.2	0.4	0.2	-1.2	-1.7
CCC(C)NC(=O)c1cn(CC)c2ccc(S(=O)(=O)N3CCCCCC3)cc2c1=O (centres undefined)	-4.7	-0.7	-2.2	-0.7	0.3	-1.9
CC(C)(C)CN1CCN(Cc2nc(-c3ccc(F)cc3)cs2)CC1CCO (centres undefined)	7.6	-7.1	-5.3	0.0	-3.9	1.3
O=C(NCc1ccc(Cl)cc1)N1CCN(Cc2ccccc2)CC1	-1.9	-2.1	1.1	-1.1	1.6	3.0
Cc1nnc2n1N=C(c1ccc(F)cc1F)CS2	-4.4	-8.9	1.0	-2.1	-1.7	·
Cc1ccc(NC(=O)CN(C)C(=O)COc2cccc3ccc(C)nc23)cc1	3.8	0.7	-0.3	-1.6	0.8	70.7*
N#C/C(=C/c1ccc(N2CCCCC2)o1)C(=O)Nc1ccc(Cl)cc1	41.1*	-109.6	1.9	0.5	-11.3	·
CS(=O)(=O)N1CCCC(C(=O)Nc2ccc(F)cc2)C1 (centres undefined)	1.4	-7.6	0.6	1.6	-4.0	·
COc1ccccc1C(=O)Nc1cccc2nc(C)ccc12	2.9	1.9	8.1	0.1	-1.8	82.0*
CC(C)(C)OC(=O)N1CCC(C(=O)N[C@@H](Cc2c[nH]c3ccccc23)C(=O)O)CC1	4.4	-3.8	·	-1.7	-1.3	8.0
COc1ccc(CCNC(=O)CN(c2ccc(OC)c(OC)c2)S(=O)(=O)c2ccccc2)cc1OC	-2.0	-7.1	-1.9	-0.1	3.0	0.8
